Source: ChEMBL document CHEMBL3232837, “Synthesis and evaluation of new Hsp90 inhibitors based on a 1,4,5-trisubstituted 1,2,3-triazole scaffold” (J Med Chem, 2014)
pIC50: −log10 of the molar value.

Tests used:
[1] = molecular target: Heat shock protein HSP 90-alpha (Homo sapiens, UniProt P07900); assay: Displacement of GM-FITC from full-length recombinant human Hsp90-alpha after 4 hrs by fluorescence polarization assay
[2] = tested on: NCI-H460; assay: Cytotoxicity against human NCI-H460 cells assessed as growth inhibition after 72 hrs by SRB assay; assay type: functional, cell-based; conditions: NCI-H460, 72 h
Outline: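 NCI-H460 cells grown in RPMI-1640 with 10% heat-inactivated FBS, seeded at about 10% confluence and allowed 24 h recovery. Exposed to graded drug concentrations or solvent for 72 h. Surviving fraction measured by sulforhodamine B. IC50 is the concentration giving a 50% drop in cell number vs vehicle, from dose-response curve fitting; mean of n=4 with SD.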

[3] = molecular target: Heat shock protein HSP 90-beta (Homo sapiens) (UniProt P08238); assay: Inhibition of HSP90 in human A431 cells overexpressing EGFR assessed as downregulation of EGFR protein expression after 24 hrs by Western blot analysis; assay type: cell-based; conditions: A-431
Heat shock protein HSP 90-beta (Homo sapiens), sequence (P08238 whole entry): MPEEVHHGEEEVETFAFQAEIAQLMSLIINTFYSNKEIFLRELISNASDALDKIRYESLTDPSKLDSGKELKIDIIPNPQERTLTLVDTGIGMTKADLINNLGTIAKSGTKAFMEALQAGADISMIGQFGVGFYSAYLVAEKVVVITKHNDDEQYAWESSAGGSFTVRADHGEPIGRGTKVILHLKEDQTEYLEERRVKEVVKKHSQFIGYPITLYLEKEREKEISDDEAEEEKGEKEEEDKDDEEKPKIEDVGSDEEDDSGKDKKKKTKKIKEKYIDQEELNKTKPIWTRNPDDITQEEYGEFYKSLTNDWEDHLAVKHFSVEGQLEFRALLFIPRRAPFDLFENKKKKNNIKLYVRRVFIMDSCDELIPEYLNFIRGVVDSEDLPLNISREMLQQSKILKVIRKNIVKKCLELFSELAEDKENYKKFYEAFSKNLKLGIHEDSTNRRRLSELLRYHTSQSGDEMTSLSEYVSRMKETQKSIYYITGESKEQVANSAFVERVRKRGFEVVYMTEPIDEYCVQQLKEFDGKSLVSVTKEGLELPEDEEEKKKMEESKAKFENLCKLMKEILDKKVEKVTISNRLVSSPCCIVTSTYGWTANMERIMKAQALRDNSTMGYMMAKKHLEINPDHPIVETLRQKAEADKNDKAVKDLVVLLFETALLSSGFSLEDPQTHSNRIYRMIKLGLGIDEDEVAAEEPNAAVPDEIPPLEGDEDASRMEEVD
Outline: (§1)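 A431 cells treated 24 h after seeding for 24 h over a concentration range; 17-DMAG 0.2 µM as reference. Cells lysed in RIPA buffer with protease and phosphatase inhibitors, protein measured by Bradford. Equal protein run on SDS-PAGE and blotted to nitrocellulose, then probed for EGFR, Cdk4, Akt, Hsp70 and actin. ECL detection; densitometry normalized to β-actin. Run at least twice.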

[4] = molecular target: Heat shock protein HSP 90-beta (Homo sapiens) (UniProt P08238); assay: Inhibition of HSP90 in human A431 cells overexpressing EGFR assessed as downregulation of CDK4 protein expression after 24 hrs by Western blot analysis; assay type: cell-based; conditions: A-431; outline: as §1
[5] = molecular target: Heat shock protein HSP 90-beta (Homo sapiens) (UniProt P08238); assay: Inhibition of HSP90 in human A431 cells overexpressing EGFR assessed as downregulation of AKT protein expression after 24 hrs by Western blot analysis; assay type: cell-based; conditions: A-431; outline: as §1
[6] = molecular target: Heat shock protein HSP 90-beta (Homo sapiens) (UniProt P08238); assay: Inhibition of HSP90 in human A431 cells overexpressing EGFR assessed as induction of HSP70 protein expression after 24 hrs by Western blot analysis; assay type: cell-based; conditions: A-431; outline: as §1

| SMILES | pIC50 [1] | pIC50 [2] | inhibition [3] | inhibition [4] | inhibition [5] | inhibition [6] |
| --- | --- | --- | --- | --- | --- | --- |
| CC(C)c1cc(-n2cc(-c3ccc(CN4CCN(c5ccccc5)CC4)cc3)nn2)c(O)cc1O | 6.49 | < 6.00 |  |  |  |  |
| CCNC(=O)c1nnn(-c2cc(C(C)C)c(O)cc2O)c1-c1ccc(Cn2ccnc2)cc1 | 7.64 | 7.55 |  |  |  |  |
| CC(C)c1cc(-n2nnc(C(=O)NC3CCCC3)c2-c2ccc(CN3CCOCC3)cc2)c(O)cc1O | 7.57 | 7.85 | Dose-dependent effect | Dose-dependent effect | Dose-dependent effect | Dose-dependent effect |
| CCNC(=O)c1nnn(-c2cc(C(C)C)c(O)cc2O)c1-c1ccc(CN2CCCCC2CCO)cc1 (stereo unspecified) | 8.00 | 6.96 |  |  |  |  |
| CC(C)c1cc(-n2nncc2-c2ccc(CN3CCN(c4ccccc4)CC3)cc2)c(O)cc1O | 7.44 | 6.28 |  |  |  |  |
| CCNC(=O)c1nnn(-c2cc(C(C)C)c(O)cc2O)c1-c1ccc(CNCCCN(CC)CC)cc1 | 7.92 | 6.39 |  |  |  |  |
| CCNC(=O)c1nnn(-c2cc(C(C)C)c(O)cc2O)c1-c1ccc(CN2CCN(C)CC2)cc1 | > 8.30 | 7.33 |  |  |  |  |
| CCNC(=O)c1nnn(-c2cc(C(C)C)c(O)cc2O)c1-c1ccc(CNCCN(CC)CC)cc1 | 7.82 | 6.70 |  |  |  |  |
| CCNC(=O)c1nnn(-c2cc(C(C)C)c(O)cc2O)c1-c1ccc(CNC2CCN(C)CC2)cc1 | 7.49 | < 6.00 |  |  |  |  |
| CCNC(=O)c1nnn(-c2cc(C(C)C)c(O)cc2O)c1-c1ccc(CN(CC)CC)cc1 | 7.60 | 7.96 | Dose-dependent effect | Dose-dependent effect | Dose-dependent effect | Dose-dependent effect |
| CC(C)c1cc(-n2nncc2-c2ccc(CN3CCOCC3)cc2)c(O)cc1O | 7.46 | 6.82 |  |  |  |  |
| CCNC(=O)c1nnn(-c2cc(C(C)C)c(O)cc2O)c1-c1ccc(CN2CC[C@H](N(C)C)C2)cc1 | 7.89 | 7.07 |  |  |  |  |
| CC(C)c1cc(-n2cc(-c3ccc(CN4CCN(Cc5ccccc5)CC4)cc3)nn2)c(O)cc1O | 6.53 | < 6.00 |  |  |  |  |
| CC(C)c1cc(-n2nnc(C(=O)N3CCOCC3)c2-c2ccc(CN3CCOCC3)cc2)c(O)cc1O | 6.57 | < 6.00 |  |  |  |  |
| CC(C)c1cc(-n2nnc(C(=O)N[C@H](C(=O)O)C(C)C)c2-c2ccc(CN3CCOCC3)cc2)c(O)cc1O | 6.74 | < 6.00 |  |  |  |  |
| CCNC(=O)c1nnn(-c2cc(C(C)C)c(O)cc2O)c1-c1ccc(CN2CCNCC2)cc1 | > 8.30 | 6.60 |  |  |  |  |

| SMILES | pIC50 [1] | pIC50 [2] | inhibition [3] | inhibition [4] | inhibition [5] | inhibition [6] |
| --- | --- | --- | --- | --- | --- | --- |
| CCNC(=O)c1nnn(-c2cc(C(C)C)c(O)cc2O)c1-c1ccc(CN2CCCCC2)cc1 | 7.68 | 8.22 | Dose-dependent effect | Dose-dependent effect | Dose-dependent effect | Dose-dependent effect |
| CC(C)c1cc(-n2nnc(C(=O)NCCCl)c2-c2ccc(CN3CCOCC3)cc2)c(O)cc1O | 7.77 | 8.37 |  |  |  |  |
| CCNC(=O)c1nnn(-c2cc(C(C)C)c(O)cc2O)c1-c1ccc(CNC2CCCCC2)cc1 | 8.17 | 7.82 |  |  |  |  |
| CCCCCCCNC(=O)c1nnn(-c2cc(C(C)C)c(O)cc2O)c1-c1ccc(CN2CCOCC2)cc1 | 7.48 | 7.35 |  |  |  |  |
| CCNC(=O)c1nnn(-c2cc(C(C)C)c(O)cc2O)c1-c1ccc(CN2CCC[C@H](O)C2)cc1 | 7.64 | 7.15 |  |  |  |  |
| CCNC(=O)c1nnn(-c2cc(C(C)C)c(O)cc2O)c1-c1ccc(CN2CCC(N(C)C)CC2)cc1 | > 8.30 | 6.92 |  |  |  |  |
| CCNC(=O)c1nnn(-c2cc(C(C)C)c(O)cc2O)c1-c1ccc(CNCC2CCCCC2)cc1 | > 8.30 | 8.68 | Dose-dependent effect | Dose-dependent effect | Dose-dependent effect | Dose-dependent effect |
| CC(C)c1cc(-n2nncc2-c2ccc(CN3CCCC(O)C3)cc2)c(O)cc1O (stereo unspecified) | 7.43 | 7.35 |  |  |  |  |
| CCNC(=O)c1nnn(-c2cc(C(C)C)c(OC(C)=O)cc2OC(C)=O)c1-c1ccc(CN2CCOCC2)cc1 | < 6.00 | 8.19 | Dose-dependent effect | Dose-dependent effect | Dose-dependent effect | Dose-dependent effect |
| CCNC(=O)c1nnn(-c2cc(C(C)C)c(O)cc2O)c1-c1ccc(CN2CCC[C@@H](O)C2)cc1 | 7.52 | 7.28 |  |  |  |  |
| CCNC(=O)c1nnn(-c2cc(C(C)C)c(O)cc2O)c1-c1ccc(CNCCN2CCOCC2)cc1 | 7.83 | 6.85 | Dose-dependent effect | Dose-dependent effect | Dose-dependent effect | Dose-dependent effect |
| CC(C)c1cc(-n2nnc(C(=O)NC3CCCCC3)c2-c2ccc(CN3CCOCC3)cc2)c(O)cc1O | 7.02 | 7.34 |  |  |  |  |
| CC(C)c1cc(-n2nncc2-c2ccc(CN3CCN(Cc4ccccc4)CC3)cc2)c(O)cc1O | 7.57 | 6.74 |  |  |  |  |
| CCNC(=O)c1nnn(-c2cc(C(C)C)c(O)cc2O)c1-c1ccc(CN2CCCC2)cc1 | > 8.30 | 8.52 |  |  |  |  |
| CCNC(=O)c1nnn(-c2cc(C(C)C)c(O)cc2O)c1-c1ccc(CN(CC)CCO)cc1 | > 8.30 | 7.25 |  |  |  |  |
